≈ marks a conversion by molar mass, not a printed value. Calls of active or inactive are those of the source. The calls are words filed in the database; no cut-off is given here.
Legend:
TERT-RPE1 [1] = assay: Cytotoxicity against human RPE1 cells assessed as reduction in cell viability after 48 hrs by ATPlite-based luminescent assay; conditions: RPE-1, 48 h
How it was run: (§1)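 Cells were grown […] with 10% FBS, glutamax, NEAA and pen/strep at 37 °C, 5% CO2. Media were DMEM for RPE-1, HepG2 and BJ (BJ plus 10 ng/ml bFGF), F-12K for PC3, and IMDM for K562/HL-60. Cells were seeded at 500 per well and dosed from DMSO at 12 concentrations, 40 µM to 1 nM, in triplicate. After 48 h, intracellular ATP was read by luminescence. ED50 was obtained by variable-slope nonlinear regression.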

BJ = assay: Cytotoxicity against human BJ cells assessed as reduction in cell viability after 48 hrs by ATPlite-based luminescent assay; how it was run: as §1
K562 [2] = assay: Cytotoxicity against human K562 cells assessed as reduction in cell viability after 48 hrs by ATPlite-based luminescent assay; conditions: K562, 48 h; how it was run: as §1
HL-60 [3] = assay: Cytotoxicity against human HL60 cells assessed as reduction in cell viability after 48 hrs by ATPlite-based luminescent assay; conditions: HL-60, 48 h; how it was run: as §1
PC-3 [4] = assay: Cytotoxicity against human PC3 cells assessed as reduction in cell viability after 48 hrs by ATPlite-based luminescent assay; conditions: PC-3, 48 h; how it was run: as §1
MCF7 = assay: Cytotoxicity against human MCF7 cells assessed as reduction in cell viability after 48 hrs by ATPlite-based luminescent assay; conditions: MCF7, 48 h
HepG2 [5] = assay: Cytotoxicity against human HepG2 cells assessed as reduction in cell viability after 48 hrs by ATPlite-based luminescent assay; conditions: HepG2, 48 h; how it was run: as §1
TERT-RPE1 [6] = assay: Induction of apoptosis in human RPE1 cells assessed as caspase 3/7 activity after 24 hrs by caspase-glo luminescent assay; format: cell-based; conditions: RPE-1, 24 h
How it was run: (§2)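 Cells were seeded at 500 per well in their growth media and exposed to 12 concentrations from 40 µM to 1 nM, delivered from DMSO, in triplicate. After 24 h, caspase-3/7 activity was read by Caspase-Glo luminescence. Data were normalized and ED50 was fitted by variable-slope nonlinear regression.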

K562 [7] = assay: Induction of apoptosis in human K562 cells assessed as caspase 3/7 activity after 24 hrs by caspase-glo luminescent assay; format: cell-based; conditions: K562, 24 h; how it was run: as §2
HL-60 [8] = assay: Induction of apoptosis in human HL60 cells assessed as caspase 3/7 activity after 24 hrs by caspase-glo luminescent assay; format: cell-based; conditions: HL-60, 24 h; how it was run: as §2
PC-3 [9] = assay: Induction of apoptosis in human PC3 cells assessed as caspase 3/7 activity after 24 hrs by caspase-glo luminescent assay; format: cell-based; conditions: PC-3, 24 h; how it was run: as §2
HepG2 [10] = assay: Induction of apoptosis in human HepG2 cells assessed as caspase 3/7 activity after 24 hrs by caspase-glo luminescent assay; format: cell-based; conditions: HepG2, 24 h; how it was run: as §2
Staphylococcus aureus [11] = assay: Antibacterial activity against Staphylococcus aureus ATCC 6538 after 24 hrs by microdilution assay; format: functional; conditions: ATCC 6538, 24 h
Staphylococcus aureus [12] = assay: Antibacterial activity against methicillin-resistant Staphylococcus aureus HK5996/08 clinical isolate after 24 hrs by microdilution assay; format: functional; conditions: HK5996/08, 24 h
[13] = system: Staphylococcus epidermidis; assay: Antibacterial activity against Staphylococcus epidermidis HK6966/08 clinical isolate after 24 hrs by microdilution assay; format: functional; conditions: HK6966/08, 24 h
Enterococcus sp. [14] = assay: Antibacterial activity against Enterococcus sp. HK14365/08 clinical isolate after 24 hrs by microdilution assay; format: functional; conditions: HK14365/08, 24 h
Escherichia coli [15] = assay: Antibacterial activity against Escherichia coli ATCC 8739 after 24 hrs by microdilution assay; format: functional; conditions: ATCC 8739, 24 h
How it was run: (§3)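 Broth microdilution in Mueller-Hinton medium buffered to pH 7.4 (±0.2), with DMSO as diluent at no more than 2% final. Compounds were tested as 2-fold serial dilutions from 2000 to 0.488 µmol/l. The inoculum was 0.5 McFarland (1.5×10^8 cfu/ml). Plates were held at 37 °C and read visually at 24 and 48 h. MIC was taken as 95% growth inhibition versus control, determined twice in duplicate.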

Klebsiella pneumoniae [16] = assay: Antibacterial activity against Klebsiella pneumoniae HK11750/08 clinical isolate after 24 hrs by microdilution assay; format: functional; conditions: HK11750/08, 24 h
Klebsiella pneumoniae [17] = assay: Antibacterial activity against Klebsiella pneumoniae HK14368/08 clinical isolate after 24 hrs by microdilution assay; format: functional; conditions: HK14368/08, 24 h
Pseudomonas aeruginosa [18] = assay: Antibacterial activity against Pseudomonas aeruginosa ATCC 9027 after 24 hrs by microdilution assay; format: functional; conditions: ATCC 9027, 24 h; how it was run: as §3
Staphylococcus aureus [19] = assay: Antibacterial activity against Staphylococcus aureus ATCC 6538 after 48 hrs by microdilution assay; format: functional; conditions: ATCC 6538, 48 h
Staphylococcus aureus [20] = assay: Antibacterial activity against methicillin-resistant Staphylococcus aureus HK5996/08 clinical isolate after 48 hrs by microdilution assay; format: functional; conditions: HK5996/08, 48 h
[21] = system: Staphylococcus epidermidis; assay: Antibacterial activity against Staphylococcus epidermidis HK6966/08 clinical isolate after 48 hrs by microdilution assay; format: functional; conditions: HK6966/08, 48 h
Enterococcus sp. [22] = assay: Antibacterial activity against Enterococcus sp. HK14365/08 clinical isolate after 48 hrs by microdilution assay; format: functional; conditions: HK14365/08, 48 h
Escherichia coli [23] = assay: Antibacterial activity against Escherichia coli ATCC 8739 after 48 hrs by microdilution assay; format: functional; conditions: ATCC 8739, 48 h; how it was run: as §3
Klebsiella pneumoniae [24] = assay: Antibacterial activity against Klebsiella pneumoniae HK11750/08 clinical isolate after 48 hrs by microdilution assay; format: functional; conditions: HK11750/08, 48 h
Klebsiella pneumoniae [25] = assay: Antibacterial activity against Klebsiella pneumoniae HK14368/08 clinical isolate after 48 hrs by microdilution assay; format: functional; conditions: HK14368/08, 48 h
Pseudomonas aeruginosa [26] = assay: Antibacterial activity against Pseudomonas aeruginosa ATCC 9027 after 48 hrs by microdilution assay; format: functional; conditions: ATCC 9027, 48 h; how it was run: as §3
Candida albicans [27] = assay: Antifungal activity against Candida albicans ATCC 44859 up to 1 mM after 24 to 48 hrs by microdilution assay; format: functional, organism-based
How it was run: (§4)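 Fungal microdilution following modified CLSI M27-A3/M38-A2, in RPMI 1640 with L-glutamine and 0.165 M MOPS at pH 7.0, with DMSO no more than 2% final. Compounds were 2-fold serially diluted from 2000 to 0.488 µmol/l. The inoculum was 5×10^3 cfu/ml. Incubation was at 35 °C, read visually at 24/48 h (T. mentagrophytes at 72/120 h). MIC was IC80 for yeasts and IC50 for filamentous fungi, determined twice in duplicate.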

Candida albicans [28] = assay: Antifungal activity against Candida albicans ATCC 90028 up to 1 mM after 24 to 48 hrs by microdilution assay; format: functional, organism-based; how it was run: as §4
Candida parapsilosis = assay: Antifungal activity against Candida parapsilosis ATCC 22019 up to 1 mM after 24 to 48 hrs by microdilution assay; format: functional, organism-based; how it was run: as §4
Pichia kudriavzevii [29] = assay: Antifungal activity against Candida krusei ATCC 6258 up to 1 mM after 24 to 48 hrs by microdilution assay; format: functional, organism-based; how it was run: as §4
Pichia kudriavzevii [30] = assay: Antifungal activity against Candida krusei E28 clinical isolate up to 1 mM after 24 to 48 hrs by microdilution assay; format: functional, organism-based; how it was run: as §4
Candida tropicalis = assay: Antifungal activity against Candida tropicalis 156 clinical isolate up to 1 mM after 24 to 48 hrs by microdilution assay; format: functional, organism-based; how it was run: as §4
Nakaseomyces glabratus = assay: Antifungal activity against Candida glabrata 20/I clinical isolate up to 1 mM after 24 to 48 hrs by microdilution assay; format: functional, organism-based; how it was run: as §4
Clavispora lusitaniae = assay: Antifungal activity against Candida lusitaniae 2446/I clinical isolate up to 1 mM after 24 to 48 hrs by microdilution assay; format: functional, organism-based; how it was run: as §4
Trichosporon asahii = assay: Antifungal activity against Trichosporon asahii 1188 clinical isolate up to 1 mM after 24 to 48 hrs by microdilution assay; format: functional, organism-based; how it was run: as §4
Aspergillus fumigatus = assay: Antifungal activity against Aspergillus fumigatus 231 up to 1 mM after 24 to 48 hrs by microdilution assay; format: functional, organism-based; how it was run: as §4
Lichtheimia corymbifera = assay: Antifungal activity against Absidia corymbifera 272 up to 1 mM after 24 to 48 hrs by microdilution assay; format: functional, organism-based; how it was run: as §4
[31] = system: Trichophyton mentagrophytes; assay: Antifungal activity against Trichophyton mentagrophytes 445 up to 1 mM after 72 to 120 hrs by microdilution assay; format: functional, organism-based; how it was run: as §4

Structure (SMILES) | IC50 (TERT-RPE1 [1]) [µM] | IC50 (BJ) [µM] | IC50 (K562 [2]) [µM] | IC50 (HL-60 [3]) [µM] | IC50 (PC-3 [4]) [µM] | IC50 (MCF7) [µM] | IC50 (HepG2 [5]) [µM] | IC50 (TERT-RPE1 [6]) [µM] | IC50 (K562 [7]) [µM] | IC50 (HL-60 [8]) [µM] | IC50 (PC-3 [9]) [µM] | IC50 (HepG2 [10]) [µM] | MIC95 (Staphylococcus aureus [11]) [µM] | MIC95 (Staphylococcus aureus [12]) [µM] | MIC95 [13] [µM] | MIC95 (Enterococcus sp. [14]) [µM] | MIC95 (Escherichia coli [15]) [µM] | MIC95 (Klebsiella pneumoniae [16]) [µM] | MIC95 (Klebsiella pneumoniae [17]) [µM] | MIC95 (Pseudomonas aeruginosa [18]) [µM] | also measured
COc1ccc(C2=C(c3cccc(Cl)c3Cl)C(=O)OC2(CO)CO)cc1 | > 40 | > 40 | > 40 | > 40 | > 40 | > 40 | > 40 | > 40 | > 40 | > 40 | > 40 | > 40 | 7.81 (≈ 3.09 µg/mL) | 62.5 (≈ 24.7 µg/mL) | 250 (≈ 98.8 µg/mL) | 500 (≈ 198 µg/mL) | > 500 | > 500 | > 500 | > 500 | MIC95 (Staphylococcus aureus [19]): 15.6 µM (≈ 6.17 µg/mL); MIC95 (Staphylococcus aureus [20]): 125 µM (≈ 49.4 µg/mL); MIC95 [21]: 250 µM (≈ 98.8 µg/mL); MIC95 (Enterococcus sp. [22]): > 500 µM; MIC95 (Escherichia coli [23]): > 500 µM; MIC95 (Klebsiella pneumoniae [24]): > 500 µM; MIC95 (Klebsiella pneumoniae [25]): > 500 µM; MIC95 (Pseudomonas aeruginosa [26]): > 500 µM; Activity (Candida albicans [27]): inactive; Activity (Candida albicans [28]): inactive; Activity (Candida parapsilosis): inactive; Activity (Pichia kudriavzevii [29]): inactive; Activity (Pichia kudriavzevii [30]): inactive; Activity (Candida tropicalis): inactive; Activity (Nakaseomyces glabratus): inactive; Activity (Clavispora lusitaniae): inactive; Activity (Trichosporon asahii): inactive; Activity (Aspergillus fumigatus): inactive; Activity (Lichtheimia corymbifera): inactive; Activity [31]: inactive
Cc1ccc(C2=C(c3ccc(Br)cc3)C(=O)OC2(CO)CO)cc1 | > 40 | > 40 | > 40 | > 40 | > 40 | > 40 | > 40 | > 40 | > 40 | > 40 | > 40 | > 40 | 0.98 (≈ 0.381 µg/mL) | 250 (≈ 97.3 µg/mL) | 62.5 (≈ 24.3 µg/mL) | 500 (≈ 195 µg/mL) | > 500 | > 500 | > 500 | > 500 | MIC95 (Staphylococcus aureus [19]): 3.9 µM (≈ 1.52 µg/mL); MIC95 (Staphylococcus aureus [20]): 500 µM (≈ 195 µg/mL); MIC95 [21]: 500 µM (≈ 195 µg/mL); MIC95 (Enterococcus sp. [22]): > 500 µM; MIC95 (Escherichia coli [23]): > 500 µM; MIC95 (Klebsiella pneumoniae [24]): > 500 µM; MIC95 (Klebsiella pneumoniae [25]): > 500 µM; MIC95 (Pseudomonas aeruginosa [26]): > 500 µM; Activity (Candida albicans [27]): inactive; Activity (Candida albicans [28]): inactive; Activity (Candida parapsilosis): inactive; Activity (Pichia kudriavzevii [29]): inactive; Activity (Pichia kudriavzevii [30]): inactive; Activity (Candida tropicalis): inactive; Activity (Nakaseomyces glabratus): inactive; Activity (Clavispora lusitaniae): inactive; Activity (Trichosporon asahii): inactive; Activity (Aspergillus fumigatus): inactive; Activity (Lichtheimia corymbifera): inactive; Activity [31]: inactive
O=C1OC(CO)(CO)C(c2ccc(Br)cc2)=C1c1cccc(Cl)c1Cl | > 40 | > 40 | > 40 | > 40 | > 40 | > 40 | > 40 | > 40 | > 40 | > 40 | > 40 | > 40 | 15.6 (≈ 6.94 µg/mL) | > 500 | 62.5 (≈ 27.8 µg/mL) | > 500 | > 500 | > 500 | > 500 | > 500 | MIC95 (Staphylococcus aureus [19]): 31.2 µM (≈ 13.9 µg/mL); MIC95 (Staphylococcus aureus [20]): > 500 µM; MIC95 [21]: 250 µM (≈ 111 µg/mL); MIC95 (Enterococcus sp. [22]): > 500 µM; MIC95 (Escherichia coli [23]): > 500 µM; MIC95 (Klebsiella pneumoniae [24]): > 500 µM; MIC95 (Klebsiella pneumoniae [25]): > 500 µM; MIC95 (Pseudomonas aeruginosa [26]): > 500 µM; Activity (Candida albicans [27]): inactive; Activity (Candida albicans [28]): inactive; Activity (Candida parapsilosis): inactive; Activity (Pichia kudriavzevii [29]): inactive; Activity (Pichia kudriavzevii [30]): inactive; Activity (Candida tropicalis): inactive; Activity (Nakaseomyces glabratus): inactive; Activity (Clavispora lusitaniae): inactive; Activity (Trichosporon asahii): inactive; Activity (Aspergillus fumigatus): inactive; Activity (Lichtheimia corymbifera): inactive; Activity [31]: inactive
